{"source": "the M2OR odorant receptor database", "conditions_in_all_cases": "stereoisomer not certain", "key": {"A0A140T8K0": {"tested_on": "T1, A0A140T8K0", "T1 sequence (whole entry)": "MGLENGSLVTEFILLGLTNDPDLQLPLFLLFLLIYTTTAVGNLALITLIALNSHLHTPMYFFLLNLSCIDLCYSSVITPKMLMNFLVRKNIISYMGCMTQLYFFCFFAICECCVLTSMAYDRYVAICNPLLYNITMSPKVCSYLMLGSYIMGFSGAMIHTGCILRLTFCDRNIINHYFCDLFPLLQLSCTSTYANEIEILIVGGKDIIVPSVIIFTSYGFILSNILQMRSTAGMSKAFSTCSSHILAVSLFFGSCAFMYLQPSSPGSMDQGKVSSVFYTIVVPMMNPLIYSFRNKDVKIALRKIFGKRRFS", "in_short": "(§1)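 Assay methods differ from source to source, frequently being transient luciferase assays in mammalian cell lines. For each receptor–molecule pair, the label responsive (active) applies when the original authors judged the measured signal statistically different from baseline, and non-responsive (inactive) applies otherwise.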"}, "A0A140T8K4": {"tested_on": "T2, A0A140T8K4", "T2 sequence (whole entry)": "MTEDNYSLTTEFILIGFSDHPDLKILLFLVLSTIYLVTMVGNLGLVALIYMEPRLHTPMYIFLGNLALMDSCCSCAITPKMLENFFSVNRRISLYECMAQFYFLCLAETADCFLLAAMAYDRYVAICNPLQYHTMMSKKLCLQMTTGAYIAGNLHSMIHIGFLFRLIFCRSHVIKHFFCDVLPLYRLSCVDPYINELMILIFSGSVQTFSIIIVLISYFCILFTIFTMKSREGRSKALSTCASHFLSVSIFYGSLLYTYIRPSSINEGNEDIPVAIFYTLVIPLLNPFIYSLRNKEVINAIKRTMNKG", "in_short": "as §1"}, "A0A1L1SVG7": {"tested_on": "T3, A0A1L1SVG7", "T3 sequence (whole entry)": "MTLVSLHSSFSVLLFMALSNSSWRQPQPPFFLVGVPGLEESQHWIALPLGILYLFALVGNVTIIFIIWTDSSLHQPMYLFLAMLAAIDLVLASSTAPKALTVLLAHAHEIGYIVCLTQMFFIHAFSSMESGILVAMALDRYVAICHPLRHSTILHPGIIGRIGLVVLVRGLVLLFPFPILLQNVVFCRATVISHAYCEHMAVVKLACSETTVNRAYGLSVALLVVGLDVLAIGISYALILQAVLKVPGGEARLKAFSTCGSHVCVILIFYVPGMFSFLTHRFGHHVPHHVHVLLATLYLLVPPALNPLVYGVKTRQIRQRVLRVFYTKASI", "in_short": "as §1"}, "A0A2J8MY22": {"tested_on": "T4, A0A2J8MY22", "T4 sequence (whole entry)": "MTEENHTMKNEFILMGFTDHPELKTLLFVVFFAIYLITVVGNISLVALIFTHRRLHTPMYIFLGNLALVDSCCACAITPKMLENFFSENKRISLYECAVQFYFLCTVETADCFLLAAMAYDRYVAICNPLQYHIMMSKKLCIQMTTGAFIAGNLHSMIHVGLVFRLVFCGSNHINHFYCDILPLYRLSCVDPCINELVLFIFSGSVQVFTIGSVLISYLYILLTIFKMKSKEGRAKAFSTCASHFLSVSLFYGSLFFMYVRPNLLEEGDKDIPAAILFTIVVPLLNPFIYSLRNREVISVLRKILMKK", "in_short": "as §1"}, "A0A2R8ZIW4": {"tested_on": "T5, A0A2R8ZIW4", "T5 sequence (whole entry)": "T4 sequence (whole entry) with V39I, I280V", "in_short": "as §1"}, "A0A3Q7SVK8": {"tested_on": "T6, A0A3Q7SVK8", "T6 sequence (whole entry)": "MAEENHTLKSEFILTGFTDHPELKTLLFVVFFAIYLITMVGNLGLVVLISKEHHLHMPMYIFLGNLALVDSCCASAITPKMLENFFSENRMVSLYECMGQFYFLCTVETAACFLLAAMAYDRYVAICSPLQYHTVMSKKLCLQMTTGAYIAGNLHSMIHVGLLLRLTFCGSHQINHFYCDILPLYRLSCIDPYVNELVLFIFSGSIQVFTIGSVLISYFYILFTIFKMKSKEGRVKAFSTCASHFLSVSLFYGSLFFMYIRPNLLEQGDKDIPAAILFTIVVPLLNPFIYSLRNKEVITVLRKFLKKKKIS", "in_short": "as §1"}, "A0A6P3DZI2": {"tested_on": "T7, A0A6P3DZI2", "T7 sequence (whole entry)": "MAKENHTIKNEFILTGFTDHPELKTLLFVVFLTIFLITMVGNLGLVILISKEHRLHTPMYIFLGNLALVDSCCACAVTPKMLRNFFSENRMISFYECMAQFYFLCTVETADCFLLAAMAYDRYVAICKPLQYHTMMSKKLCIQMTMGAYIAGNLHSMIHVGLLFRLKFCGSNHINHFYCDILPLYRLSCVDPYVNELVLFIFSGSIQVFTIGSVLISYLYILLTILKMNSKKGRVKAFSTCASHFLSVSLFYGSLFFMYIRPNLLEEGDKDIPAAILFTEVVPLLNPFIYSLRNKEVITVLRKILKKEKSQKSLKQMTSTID", "in_short": "as §1"}, "A0A6P6H1F7": {"tested_on": "T8, A0A6P6H1F7", "T8 sequence (whole entry)": "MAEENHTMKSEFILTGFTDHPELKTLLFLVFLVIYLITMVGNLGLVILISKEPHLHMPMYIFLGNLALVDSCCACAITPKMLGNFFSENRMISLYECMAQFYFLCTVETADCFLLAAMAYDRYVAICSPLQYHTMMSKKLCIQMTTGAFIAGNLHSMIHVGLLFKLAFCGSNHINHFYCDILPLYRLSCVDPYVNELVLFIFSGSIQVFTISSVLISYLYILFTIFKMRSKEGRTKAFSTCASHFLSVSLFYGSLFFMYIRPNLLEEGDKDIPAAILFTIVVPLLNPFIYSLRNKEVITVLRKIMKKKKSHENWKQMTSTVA", "in_short": "as §1"}}, "note": "Substitutions are numbered along the chain they refer to."}
{"smiles": "CCCCC(C)=O", "values": [{"measurement": "odorant receptor agonist call", "setting": "A0A140T8K0", "value": "inactive"}, {"measurement": "odorant receptor agonist call", "setting": "A0A140T8K4", "value": "inactive"}, {"measurement": "odorant receptor agonist call", "setting": "A0A1L1SVG7", "value": "inactive"}]}
{"smiles": "CC(=O)Oc1ccccc1", "values": [{"measurement": "odorant receptor agonist call", "setting": "A0A140T8K0", "value": "inactive"}, {"measurement": "odorant receptor agonist call", "setting": "A0A140T8K4", "value": "inactive"}, {"measurement": "odorant receptor agonist call", "setting": "A0A1L1SVG7", "value": "inactive"}]}
{"smiles": "CCCCCCCCC(=O)O", "values": [{"measurement": "odorant receptor agonist call", "setting": "A0A140T8K0", "value": "inactive"}, {"measurement": "odorant receptor agonist call", "setting": "A0A140T8K4", "value": "inactive"}, {"measurement": "odorant receptor agonist call", "setting": "A0A1L1SVG7", "value": "active"}]}
{"smiles": "COc1cc(C(=O)O)ccc1O", "values": [{"measurement": "odorant receptor agonist call", "setting": "A0A140T8K0", "value": "inactive"}, {"measurement": "odorant receptor agonist call", "setting": "A0A140T8K4", "value": "inactive"}, {"measurement": "odorant receptor agonist call", "setting": "A0A1L1SVG7", "value": "inactive"}]}
{"smiles": "CCCCCC=O", "values": [{"measurement": "odorant receptor agonist call", "setting": "A0A140T8K0", "value": "inactive"}, {"measurement": "odorant receptor agonist call", "setting": "A0A140T8K4", "value": "inactive"}, {"measurement": "odorant receptor agonist call", "setting": "A0A1L1SVG7", "value": "inactive"}]}
{"smiles": "CNc1ccccc1C(=O)OC", "values": [{"measurement": "odorant receptor agonist call", "setting": "A0A140T8K0", "value": "inactive"}]}
{"smiles": "Cc1c(C)c(C)c(C=O)c(C)c1C", "values": [{"measurement": "odorant receptor agonist call", "setting": "A0A140T8K0", "value": "inactive"}]}
{"smiles": "CCSCC", "values": [{"measurement": "odorant receptor agonist call", "setting": "A0A140T8K0", "value": "inactive"}]}
{"smiles": "O=C1CCOc2ccccc21", "values": [{"measurement": "odorant receptor agonist call", "setting": "A0A140T8K0", "value": "inactive"}, {"measurement": "odorant receptor agonist call", "setting": "A0A140T8K4", "value": "inactive"}, {"measurement": "odorant receptor agonist call", "setting": "A0A1L1SVG7", "value": "inactive"}]}
{"smiles": "CC(=O)OCC=C(C)C", "values": [{"measurement": "odorant receptor agonist call", "setting": "A0A140T8K0", "value": "inactive"}, {"measurement": "odorant receptor agonist call", "setting": "A0A140T8K4", "value": "inactive"}, {"measurement": "odorant receptor agonist call", "setting": "A0A1L1SVG7", "value": "inactive"}]}
{"smiles": "CCCCCCCCCC(=O)[O-].[H+]", "values": [{"measurement": "odorant receptor agonist call", "setting": "A0A140T8K0", "value": "inactive"}, {"measurement": "odorant receptor agonist call", "setting": "A0A140T8K4", "value": "inactive"}, {"measurement": "odorant receptor agonist call", "setting": "A0A1L1SVG7", "value": "active"}]}
{"smiles": "CCCCCCO", "values": [{"measurement": "odorant receptor agonist call", "setting": "A0A140T8K0", "value": "inactive"}, {"measurement": "odorant receptor agonist call", "setting": "A0A140T8K4", "value": "inactive"}, {"measurement": "odorant receptor agonist call", "setting": "A0A1L1SVG7", "value": "inactive"}]}
{"smiles": "C=Cc1cnccn1", "values": [{"measurement": "odorant receptor agonist call", "setting": "A0A140T8K4", "value": "inactive"}, {"measurement": "odorant receptor agonist call", "setting": "A0A2J8MY22", "value": "active"}, {"measurement": "odorant receptor agonist call", "setting": "A0A2R8ZIW4", "value": "active"}, {"measurement": "odorant receptor agonist call", "setting": "A0A3Q7SVK8", "value": "active"}, {"measurement": "odorant receptor agonist call", "setting": "A0A6P3DZI2", "value": "inactive"}, {"measurement": "odorant receptor agonist call", "setting": "A0A6P6H1F7", "value": "active"}]}
{"smiles": "CCC(C(=O)O)c1ccccc1", "note": "(centres undefined)", "values": [{"measurement": "odorant receptor agonist call", "setting": "A0A140T8K4", "value": "inactive"}, {"measurement": "odorant receptor agonist call", "setting": "A0A1L1SVG7", "value": "inactive"}]}
{"smiles": "CCc1cnc(C)c(C)n1", "values": [{"measurement": "odorant receptor agonist call", "setting": "A0A140T8K4", "value": "active"}, {"measurement": "odorant receptor agonist call", "setting": "A0A2J8MY22", "value": "active"}, {"measurement": "odorant receptor agonist call", "setting": "A0A2R8ZIW4", "value": "inactive"}, {"measurement": "odorant receptor agonist call", "setting": "A0A3Q7SVK8", "value": "inactive"}, {"measurement": "odorant receptor agonist call", "setting": "A0A6P3DZI2", "value": "inactive"}, {"measurement": "odorant receptor agonist call", "setting": "A0A6P6H1F7", "value": "inactive"}]}
